pKd: −log10 of the molar value. Entries after “also recorded” stand apart in the source; their conditions may differ.
Experiments:
[1] = biological target: T1, CXCL12 (Homo sapiens, UniProt P48061); assay: 2D NMR chemical shift perturbation titration of 15N-CXCL12; type: binding; conditions: for precipitation/aggregation of CXCL12 on addition of compound: NMR titration samples
[2] = Qualitative solubility of compounds in NMR titration samples; type: physicochemical; conditions: samples prepared for NMR titration
Outline: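 Test compound titrated into CXCL12 at increasing concentrations up to 1600 μM, with HSQC spectra recorded at each step. Solubility was scored against a cut-off of ≥1600 μM in these titration samples. Soluble compounds counted as binders if they also shifted at least two of residues I28, V39 and A40 by ≥0.5 ppm.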

[3] = biological target: T1, CXCL12; assay: Calculation of ligand efficiency; conditions: Table 6; LLE = pKd – cLogP

Compound: O=C(O)c1ccc(Nc2nc(Nc3ccc(C(=O)O)cc3)nc(-c3ccccc3)n2)cc1 [Compound 9m]
- precipitation/aggregation of CXCL12 on addition of compound [1]: caused aggregation and precipitation of the protein

Compound: O=C(O)CSc1nc(SCC(=O)O)nc(-c2ccc(N3CCOCC3)cc2)n1 [Compound 13i]
- solubility, qualitative [2]: qualitatively greater solubility

Compound: O=C(O)CSc1nc(SCC(=O)O)nc(Sc2ccccc2)n1 [Compound 24a, 2,2'-((6-(Phenylthio)-1,3,5-triazine-2,4-diyl)bis(sulfanediyl))diacetic acid]
- solubility, qualitative [2]: not as soluble as some of our other analogues

Compound: O=C(O)CSc1nc(SCC(=O)O)nc(C2C3CC4CC(C3)CC2C4)n1 (centres unmarked) [Compound 17, 2,2'-((6-((1r,3r)-Adamantan-2-yl)-1,3,5-triazine-2,4-diyl)bis(sulfanediyl))diacetic acid]
- pKd [1]: < 2.80

Compound: O=C(O)CSc1nc(SCC(=O)O)nc(-c2cnc3ccccc3c2)n1 [Compound 13l]
- precipitation/aggregation of CXCL12 on addition of compound [1]: precipitated the protein from solution; also recorded: caused CXCL12 to precipitate

Compound: O=C(O)CSc1nc(SCC(=O)O)nc(C2=CCCCC2)n1 [Compound 20, 2,2'-((6-(Cyclohex-1-en-1-yl)-1,3,5-triazine-2,4-diyl)bis(sulfanediyl))diacetic acid]
- precipitation/aggregation of CXCL12 on addition of compound [1]: caused the protein to precipitate; also recorded: b 20 caused CXCL12 to precipitate

Compound: O=C(O)CSc1nc(SCC(=O)O)nc(N2CCOCC2)n1 [Compound 24j]
- LLE (lipophilic ligand efficiency) [3]: 2.07
- solubility, qualitative [2]: notably more soluble than its analogues

Compound: O=C(O)CSc1nc(SCC(=O)O)nc(-c2ccc(Oc3ccccc3)cc2)n1 [Compound 13m]
- precipitation/aggregation of CXCL12 on addition of compound [1]: precipitated the protein from solution; also recorded: caused CXCL12 to precipitate

Compound: O=C(O)CSc1nc(SCC(=O)O)nc(-c2ccc(-c3ccccc3)cc2)n1 [Compound 13e]
- solubility, qualitative [2]: insoluble; also recorded: low solubility

Compound: O=C(O)CSc1nc(SCC(=O)O)nc(-c2ccoc2)n1 [Compound 13n]
- precipitation/aggregation of CXCL12 on addition of compound [1]: precipitated the protein from solution; also recorded: caused CXCL12 to precipitate

From paper PMC8592115 (ACS Medicinal Chemistry Letters, 2021)
